# The source made the active and inactive calls. The calls are words filed in the database; no cut-off is given here.
# How the values were obtained:
# A549 [1] = assay: Cytotoxicity against human A549 cells after 48 hrs by alamar blue assay; assay type: functional, cell-based; conditions: A549, 48 h
# [2] = Cytotoxicity against human BEAS2B cells uo to 80 uM after 48 hrs by alamar blue assay; assay type: cell-based; conditions: beas-2b
# Method in brief: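 Beas-2b cells seeded at 5000/well in RPMI 1640 + 10% FBS, 24 h at 37 °C, 5% CO2; then treated 0-80 μM in triplicate per concentration, 0.1% DMSO final, 48 h. Viability read by Alamar Blue per manufacturer's protocol; mean ± SE of three separate experiments.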
# A549 [3] = assay: Cell cycle arrest in human A549 cells assessed as accumulation at sub-G1 phase after 48 hrs using propidium iodide staining by flow cytometry; assay type: functional, cell-based
# Method in brief: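 A549 cells treated 0-5 μM (0.31-5 μM) or 0.1% DMSO vehicle for 48 h. 5 × 10^5 cells fixed in 70% ethanol on ice ≥2 h, stained with RNase (200 μg/mL) and PI (10 μg/mL) 30 min at room temperature; sub-G1 fraction by flow cytometry, ≥10 000 cells per sample; mean ± SE of three experiments.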
# A549 [4] = assay: Induction of apoptosis in human A549 cells assessed as increase in DNA breaks at 5 uM after 24 hrs by flow cytometry based TUNEL assay; assay type: functional
# Method in brief: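 A549 cells exposed to 5 μM for various times. 5 × 10^5 cells fixed in 1% paraformaldehyde and 70% ethanol, TdT reaction with DIG-dUTP 30 min at 37 °C, anti-DIG-fluorescein 30 min in the dark, then PI (5 μg/mL) plus RNase A (100 μg/mL) 30 min; fluorescence by flow cytometry. One of three repeats shown.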
# A549 [5] = assay: Induction of autophagy in human A549 cells assessed as acridine orange stain incorporation at 5 uM after 24 hrs by fluorescence microscopic analysis; assay type: functional, cell-based
# A549 [6] = assay: Induction of apoptosis in human A549 cells assessed as blockade of sub-G1 phase increase at 5 uM after 36 hrs using propidium iodide staining by flow cytometry in presence of Z-VAD-fmk; assay type: functional, cell-based
# Method in brief: (§1)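 Ethanol-fixed cells stained with RNase (200 μg/mL) and PI (10 μg/mL) 30 min; sub-G1 population by flow cytometry on ≥10 000 cells; mean ± SE of three experiments.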
# A549 [7] = assay: Induction of apoptosis in human A549 cells assessed as blockade of sub-G1 phase increase at 5 uM after 36 hrs using propidium iodide staining by flow cytometry in presence of N-acetyl-cysteine; assay type: functional, cell-based; method in brief: as §1
# A549 [8] = assay: Induction of apoptosis in human A549 cells assessed as blockade of sub-G1 phase increase at 5 uM after 36 hrs using propidium iodide staining by flow cytometry in presence of 4,4'-diisothiocyano- 2,2'-stilbenedisulfonic acid; assay type: functional, cell-based; method in brief: as §1
# A549 [9] = assay: Induction of apoptosis in human A549 cells assessed as loss of mitochondria membrane potential at 5 uM after up to 48 hrs using 3,3'-diethyloxacarbocyanine iodide staining by flow cytometry; assay type: functional, cell-based
# Method in brief: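 A549 cells treated with 5 μM or 0.1% DMSO for indicated times; 5 × 10^5 cells stained with 50 nM DiOC2(3), 15 min, 37 °C, dark, washed in cold PBS. Flow cytometry, excitation 488 nm, emission 525 nm (FL-1); low-uptake cells scored as mitochondrial damage against untreated controls. One of three repeats shown.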
# A549 [10] = assay: Induction of apoptosis in human A549 cells assessed as loss of mitochondrial cytochrome c at 5 uM after up to 48 hrs by Western blotting; assay type: functional, cell-based
# Method in brief: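 A549 cells treated 5 μM or 0.1% DMSO for 36 or 48 h. Cells homogenized in sucrose/HEPES buffer A on ice, then spun at 750g twice and 10000g for 60 min at 4 °C; pellet taken as mitochondrial fraction, supernatant as cytosolic. Cytochrome c in each fraction by Western blot. One of three repeats shown.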
# A549 [11] = assay: Induction of apoptosis in human A549 cells assessed as decrease of procaspase-3 level after 36 hrs by Western blotting; assay type: functional, cell-based
# Method in brief: (§2)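 A549 cells exposed 0-10 μM or 0.1% DMSO for 36 h; lysed in SDS sample buffer, boiled, SDS-PAGE, PVDF transfer, blocked in 5% milk PBST, primary antibody overnight, HRP secondary with chemiluminescence. Probed for pro-caspase 3, pro-caspase 9, PARP, Bcl-2, Bax, Bak, actin. One of three repeats shown.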
# A549 [12] = assay: Induction of apoptosis in human A549 cells assessed as decrease of procaspase-9 level after 36 hrs by Western blotting; assay type: functional, cell-based; method in brief: as §2
# A549 [13] = assay: Induction of apoptosis in human A549 cells assessed as cleavage of PARP at 5 uM after 36 hrs by Western blotting; assay type: functional, cell-based
# A549 [14] = assay: Induction of apoptosis in human A549 cells assessed as cleavage of caspase-8 at 5 uM after 36 hrs by Western blotting; assay type: functional, cell-based
# A549 [15] = assay: Induction of apoptosis in human A549 cells assessed as reduction of Bcl-2 protein level at 5 uM after 36 hrs by Western blotting; assay type: functional, cell-based; method in brief: as §2
# A549 [16] = assay: Induction of apoptosis in human A549 cells assessed as increase of Bak protein level at 5 uM after 36 hrs by Western blotting; assay type: functional, cell-based; method in brief: as §2
# A549 [17] = assay: Induction of apoptosis in human A549 cells assessed as increase of Bax protein level at 5 uM after 36 hrs by Western blotting; assay type: functional, cell-based; method in brief: as §2
# A549 [18] = assay: Induction of apoptosis in human A549 cells assessed as increase of p53 protein level at 5 uM after 2 hrs by Western blotting; assay type: functional, cell-based
# Method in brief: (§3)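 A549 cells given 5 μM or 0.1% DMSO for 0-16 h; SDS lysates run on SDS-PAGE, transferred to PVDF, blocked in 5% milk PBST, primary antibody overnight, HRP secondary and chemiluminescence. p53, p21 and actin probed; one of three repeats shown.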
# A549 [19] = assay: Induction of apoptosis in human A549 cells assessed as increase of p53 protein level at 5 uM after 8 hrs by Western blotting; assay type: functional, cell-based; method in brief: as §3
# A549 [20] = assay: Antitumor activity against human A549 cells xenografted in BALB/c nude mouse assessed as inhibition of tumor growth at 3 mg/kg, sc qd for 5 days; assay type: functional, organism-based; parameters: dose 3 mg/kg
# Method in brief: (§4)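 Female athymic BALB/c nu/nu mice, 6-8 weeks, 18-22 g; 1 × 10^7 A549 cells implanted sc on back. At 80-120 mm3 tumors, randomized (six per group, day 0); daily sc dosing days 0-4 in 20% Tween 80/saline, >1.5 cm from tumor; vehicle controls. Tumor L and W measured to day 21-28; TV = (L × W2)/2, RTV = TVn/TV0. Activated caspase-3 immunohistochemistry on formalin-fixed paraffin tumor sections (day 28 after inoculation).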
# A549 [21] = assay: Antitumor activity against human A549 cells xenografted in BALB/c nude mouse assessed as increase in activated caspase-3 protein expression in tumor at 3 mg/kg, sc qd for 5 days by immunohistochemistry; assay type: functional, organism-based; parameters: dose 3 mg/kg; method in brief: as §4
# Mus musculus [22] = assay: Toxicity in human A549 cells xenografted BALB/c nude mouse assessed as histological changes in brain at 3 mg/kg, sc qd for 5 days; assay type: organism-based; parameters: dose 3 mg/kg, route subcutaneous; conditions: in vivo, 120 h
# Method in brief: (§5)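 Xenograft setting: female athymic BALB/c nu/nu mice bearing sc A549 tumors (80-120 mm3 at day 0), six per group, daily sc dosing days 0-4 in 20% Tween 80 in saline; vehicle controls. Body weight recorded three times weekly up to days 21-28. Brain, liver and kidney fixed in 4% formalin, paraffin-embedded and sectioned for histology.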
# Mus musculus [23] = assay: Toxicity in human A549 cells xenografted BALB/c nude mouse assessed as histological changes in liver at 3 mg/kg, sc qd for 5 days; assay type: organism-based; parameters: dose 3 mg/kg, route subcutaneous; conditions: in vivo, 120 h; method in brief: as §5
# Mus musculus [24] = assay: Toxicity in human A549 cells xenografted BALB/c nude mouse assessed as histological changes in kidney at 3 mg/kg, sc qd for 5 days; assay type: organism-based; parameters: dose 3 mg/kg, route subcutaneous; conditions: in vivo, 120 h; method in brief: as §5
# Mus musculus [25] = assay: Toxicity in human A549 cells xenografted BALB/c nude mouse assessed as change in body weight at 3 mg/kg, sc qd for 5 days; assay type: organism-based; parameters: dose 3 mg/kg, route subcutaneous; conditions: in vivo, 120 h; method in brief: as §5
structure (smiles),measurement,setting,value
COc1cc(/C=C/C=C/C=C/C=C/c2sccc2Cl)oc(=O)c1,IC50,A549 [1],> 20 µM
CC\C(=C/C=C/C=C/C=C/c1[nH]ccc1Cl)c1cc(OC)c(C)c(=O)o1,IC50,A549 [1],5.6 µM
O=c1cc(O)cc(/C=C/C=C/C=C/C=C/c2[nH]ccc2Cl)o1,IC50,A549 [1],> 20 µM
COc1cc(/C=C/C=C/C=C/C=C/c2cccc(Cl)c2)oc(=O)c1C,IC50,A549 [1],> 20 µM
COc1cc(/C=C/C=C/C=C/C=C/c2ccccc2Cl)oc(=O)c1C,IC50,A549 [1],> 20 µM
COc1cc(/C=C/C=C/C=C/C=C/c2sccc2Cl)oc(=O)c1C,IC50,A549 [1],> 20 µM
CCCCc1c(OC)cc(/C=C/C=C/C=C/C=C/c2[nH]ccc2Cl)oc1=O,IC50,A549 [1],5 µM
COc1cc(/C(C)=C/C=C/C=C/C=C/c2[nH]ccc2Cl)oc(=O)c1C,IC50,A549 [1],5.2 µM
C/C=C/C=C/C=C/C=C/c1cc(OC)c(C)c(=O)o1,IC50,A549 [1],> 20 µM
Cc1c(O)cc(/C=C/C=C/C=C/C=C/c2[nH]ccc2Cl)oc1=O,IC50,A549 [1],> 20 µM
COc1cc(/C=C/C=C/C=C/C=C/c2[nH]ccc2Cl)oc(=O)c1C [AUXARCONJUGATIN A],IC50,A549 [1],1.2 µM
COc1cc(/C=C/C=C/C=C/C=C/c2[nH]ccc2Cl)oc(=O)c1 [AUXARCONJUGATIN B],IC50,A549 [1],0.6 µM
same,Activity,[2],Non-toxic
same,Activity,A549 [3],Dose-dependent effect
same,Activity,A549 [4],42%
same,Activity,A549 [5],inactive
same,Activity,A549 [6],Active
same,Activity,A549 [7],inactive
same,Activity,A549 [8],inactive
same,Activity,A549 [9],Active
same,Activity,A549 [10],Active
same,Activity,A549 [11],Dose-dependent effect
same,Activity,A549 [12],Dose-dependent effect
same,Activity,A549 [13],Active
same,Activity,A549 [14],inactive
same,Activity,A549 [15],Active
same,Activity,A549 [16],Active
same,Activity,A549 [17],inactive
COc1cc(/C=C/C=C/C=C/C=C/c2c(Cl)ccn2S(C)(=O)=O)oc(=O)c1C,IC50,A549 [1],> 20 µM
CCCCc1c(OC)cc(/C(C)=C/C=C/C=C/C=C/c2[nH]ccc2Cl)oc1=O,IC50,A549 [1],0.01 µM
same,Activity,[2],Non-toxic
same,Activity,A549 [3],Dose-dependent effect
same,Activity,A549 [4],47%
same,Activity,A549 [5],inactive
same,Activity,A549 [6],Active
same,Activity,A549 [7],inactive
same,Activity,A549 [8],inactive
same,Activity,A549 [9],Active
same,Activity,A549 [10],Active
same,Activity,A549 [11],Dose-dependent effect
same,Activity,A549 [12],Dose-dependent effect
same,Activity,A549 [13],Active
same,Activity,A549 [14],inactive
same,Activity,A549 [15],Active
same,Activity,A549 [16],Active
same,Activity,A549 [17],inactive
same,Activity,A549 [18],Active
same,Activity,A549 [19],Active
same,Activity,A549 [20],Active
same,Activity,A549 [21],Active
same,Activity,Mus musculus [22],Non-toxic
same,Activity,Mus musculus [23],Non-toxic
same,Activity,Mus musculus [24],Non-toxic
same,Activity,Mus musculus [25],Non-toxic
COc1cc(/C(C)=C/C=C/C=C/C=C/c2[nH]ccc2Cl)oc(=O)c1,IC50,A549 [1],2.5 µM

# From ChEMBL document CHEMBL1269005, “Synthesis and biological evaluation of polyenylpyrrole derivatives as anticancer agents acting through caspases-dependent apoptosis” (J Med Chem, 2010)
